In ChEMBL document CHEMBL1141282, “Isariotins A-D, alkaloids from the insect pathogenic fungus Isaria tenuipes BCC 7831” (J Nat Prod, 2007) one finds Activity and MIC data, which are given here for four molecules.

As usually defined, the MIC is the lowest concentration found to suppress growth.

Converted amounts (≈) assume the structure as drawn. The source made the active and inactive calls. No cut-off for these calls is given here.

For one data set, the system named is Plasmodium falciparum. The experiment in a line: Antiplasmodial activity against Plasmodium falciparum K1 to 20 ug/mL. Type of data set: functional, organism-based.
In a further data set the test system is Candida albicans. In words: Antifungal activity against Candida albicans up to 50 ug/mL. Type of data set: functional, organism-based.
A further data set has as its system Pyricularia grisea. The experiment in a line: Antifungal activity against Magnaporthe grisea up to 50 ug/mL. Type of data set: functional, organism-based.
The subject of another data set is KB. In words: Cytotoxicity against human KB cells up to 20 ug/mL. Type of data set: functional, cell-based.
A further data set concerns BC. The experiment in a line: Cytotoxicity against human BC cells up to 20 ug/mL. Type of data set: functional, cell-based.
The test system of the next data set is NCI-H187. The experiment in a line: Cytotoxicity against human NCI-H-187 cells up to 20 ug/mL. Type of data set: functional, cell-based.
For a further data set, the system named is Vero. In words: Cytotoxicity against African green monkey Vero cells up to 50 ug/mL. Type of data set: cell-based. The note with it: chlorocebus sabaeus.
Data set [1] concerns Mycobacterium tuberculosis. The experiment in a line: Antitubercular activity against Mycobacterium tuberculosis H37Ra. Type of data set: functional. The method in brief: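 Whole-cell test against the H37Ra strain, with the minimum inhibitory concentration (MIC) read out in µg/mL.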

Turning to `CCCCCCC/C=C/C(=O)N[C@H]1C[C@@]2(O)C(=O)[C@H]([C@H](O)[C@@H]3O[C@@H]32)[C@H]1O` [ISARIOTIN D], the outcome in the data set with Plasmodium falciparum, in the data set on Candida albicans, in the data set on Pyricularia grisea, in the data set with KB, with BC and in the data set with NCI-H187 was inactive. In addition, the Activity entry in the data set on Vero is “Not Active”. Moreover, it took 544 µM (≈ 200 µg/mL) to inhibit growth in data set [1] (MIC).

Regarding `CCCCCC(=O)CCC/C=C/C(=O)N[C@H]1C[C@@]2(O)C(=O)[C@H]([C@H](O)[C@@H]3O[C@@H]32)[C@H]1O` [ISARIOTIN C], the result in the data set with Plasmodium falciparum, in the data set on Candida albicans, in the data set with Pyricularia grisea, with KB, in the data set with BC and in the data set with NCI-H187 was inactive. Also, in the data set on Vero, the Activity entry is “Not Active”. Moreover, in data set [1], the MIC was 488 µM (≈ 200 µg/mL).

`O=C(/C=C/CCCCCCCCCO)N[C@H]1C[C@@]2(O)C(=O)[C@H]([C@H](O)[C@@H]3O[C@@H]32)[C@H]1O` [ISARIOTIN A]: the result in the data set on Plasmodium falciparum, in the data set with Candida albicans, in the data set on Pyricularia grisea, in the data set with KB, in the data set with BC and with NCI-H187 was inactive. Besides, the Activity result with Vero was “Not Active”. In data set [1], this molecule came in with an MIC of 486 µM (≈ 200 µg/mL).

For the molecule `O=C(O)CCCCCCCC/C=C/C(=O)N[C@H]1C[C@@]2(O)C(=O)[C@H]([C@H](O)[C@@H]3O[C@@H]32)[C@H]1O` [ISARIOTIN B], the result with Plasmodium falciparum, with Candida albicans, in the data set with Pyricularia grisea, in the data set with KB, in the data set with BC and in the data set with NCI-H187 was inactive. In the data set with Vero, the Activity entry is listed as “Not Active”.
